Experimental data: ChEMBL document CHEMBL4689842, “EUbOPEN Chemogenomics Library wave 1” (2021)
Where “and” joins values, the source holds several entries; their conditions need not be identical. Identical values can stand only once.

Test system: U2OS
Test: Multiplex assay against U2OS
Type: toxicity, cell-based
Details: human
Method in brief: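 Live cells were stained at seeding with Hoechst33342, BioTracker Green Microtubule Cytoskeleton Dye, MitoTracker Red and Annexin V Alexa Fluor 680. Following compound addition, they were imaged on a CQ1 microscope at 37°C and 5% CO2 and gated by CellPathfinder machine learning into Hoechst high-intensity objects or normal cells, with normal cells split into healthy, pyknosed or fragmented nuclei and pyknosed cells into mitotic or apoptotic. Tubulin, mitochondrial-mass and membrane-permeability phenotypes are per cents of healthy-nucleus cells.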

[1] = 12 h, 10 µM, compound concentration 10 uM, replicate 1
[2] = 12 h, 10 µM, compound concentration 10 uM, replicate 2
[3] = 24 h, 10 µM, compound concentration 10 uM, replicate 1
[4] = 24 h, 10 µM, compound concentration 10 uM, replicate 2
[5] = 12 h, 1 µM, compound concentration 1 uM, replicate 1
[6] = 12 h, 1 µM, compound concentration 1 uM, replicate 2
[7] = 24 h, 1 µM, compound concentration 1 uM, replicate 1
[8] = 24 h, 1 µM, compound concentration 1 uM, replicate 2
[9] = 48 h, 10 µM, compound concentration 10 uM, replicate 1
[10] = 48 h, 10 µM, compound concentration 10 uM, replicate 2

With `CN1C(=O)c2sccc2N(C)c2nc(Nc3ccc(S(N)(=O)=O)cc3)ncc21` the “Population Apoptotic (%)” value [1] was 30% and 31%, the “Population Fragmented Nuclei (%)” value [1] was 5% and 4% and the “Population Healthy Nuclei (%)” value [1] was 88% and 84%. The “Population Hoechst High Intensity Objects (%)” value [1] was 1%, the “Population Membrane Permeable-Phenotype (%)” value [1] was 14% and 7% and the “Population Mitochondria Different-Phenotype (%)” value [1] was 17% and 22%. The “Population Mitotic Cells (%)” value [1] was 70% and 68%, the “Population Normal (%)” value [1] was 98% and the “Population Pyknosed Nuclei (%)” value [1] was 5% and 10%. For the same compound, the “Population Tubulin-Different-Phenotype (%)” value [1] was 15% and 31%, the “Total Cell Count” value [1] was 144 and 172 and the “Population Fragmented Nuclei (%)” value [2] was 6% and 13%. For the same compound, the “Population Healthy Nuclei (%)” value [2] was 83% and 78%, the “Population Hoechst High Intensity Objects (%)” value [2] was 8% and 19% and the “Population Membrane Permeable-Phenotype (%)” value [2] was 19% and 8%. For the same compound, the “Population Mitochondria Different-Phenotype (%)” value [2] was 36% and 35%, the “Population Mitotic Cells (%)” value [2] was 90% and 66% and the “Population Normal (%)” value [2] was 91% and 80%. The “Population Pyknosed Nuclei (%)” value [2] was 9% and 7%, the “Population Tubulin-Different-Phenotype (%)” value [2] was 18% and 21% and the “Total Cell Count” value [2] was 94 and 98. For the same compound, the “Population Apoptotic (%)” value [3] was 28% and 42%, the “Population Fragmented Nuclei (%)” value [3] was 4% and 6% and the “Population Healthy Nuclei (%)” value [3] was 92% and 84%. The “Population Hoechst High Intensity Objects (%)” value [3] was 0% and 1%, the “Population Membrane Permeable-Phenotype (%)” value [3] was 7% and 6% and the “Population Mitochondria Different-Phenotype (%)” value [3] was 15% and 44%. For the same compound, the “Population Mitotic Cells (%)” value [3] was 71% and 57%, the “Population Normal (%)” value [3] was 99% and 98% and the “Population Pyknosed Nuclei (%)” value [3] was 2% and 9%. For the same compound, the “Population Tubulin-Different-Phenotype (%)” value [3] was 42%, the “Total Cell Count” value [3] was 142 and 237 and the “Population Fragmented Nuclei (%)” value [4] was 9% and 12%. For the same compound, the “Population Healthy Nuclei (%)” value [4] was 80%, the “Population Hoechst High Intensity Objects (%)” value [4] was 8% and 12% and the “Population Membrane Permeable-Phenotype (%)” value [4] was 11%. For the same compound, the “Population Mitochondria Different-Phenotype (%)” value [4] was 57% and 27%, the “Population Mitotic Cells (%)” value [4] was 63% and 100% and the “Population Normal (%)” value [4] was 91% and 87%. The “Population Pyknosed Nuclei (%)” value [4] was 10% and 3%, the “Population Tubulin-Different-Phenotype (%)” value [4] was 17% and 40% and the “Total Cell Count” value [4] was 112 and 90.

`COc1cc2nccc(Oc3ccc(NC(=O)Nc4cc(C)on4)c(Cl)c3)c2cc1OC.O` was tested, and the “Population Apoptotic (%)” value [5] was 50% and 42%, the “Population Fragmented Nuclei (%)” value [5] was 7% and 3% and the “Population Healthy Nuclei (%)” value [5] was 86% and 89%. For the same compound, the “Population Membrane Permeable-Phenotype (%)” value [5] was 26%, the “Population Mitotic Cells (%)” value [5] was 50% and 57% and the “Population Normal (%)” value [5] was 95% and 98%. The “Population Pyknosed Nuclei (%)” value [5] was 6% and 7%, the “Total Cell Count” value [5] was 193 and 192 and the “Population Apoptotic (%)” value [6] was 0%. The “Population Fragmented Nuclei (%)” value [6] was 10% and 8%, the “Population Healthy Nuclei (%)” value [6] was 77% and 91% and the “Population Hoechst High Intensity Objects (%)” value [6] was 6% and 14%. The “Population Membrane Permeable-Phenotype (%)” value [6] was 25% and 19%, the “Population Mitochondria Different-Phenotype (%)” value [6] was 61% and 24% and the “Population Mitotic Cells (%)” value [6] was 0%. The “Population Normal (%)” value [6] was 93% and 85%, the “Population Pyknosed Nuclei (%)” value [6] was 12% and 0% and the “Population Tubulin-Different-Phenotype (%)” value [6] was 19%. For the same compound, the “Total Cell Count” value [6] was 132 and 71, the “Population Apoptotic (%)” value [1] was 70% and the “Population Fragmented Nuclei (%)” value [1] was 16%. For the same compound, the “Population Healthy Nuclei (%)” value [1] was 57%, the “Population Hoechst High Intensity Objects (%)” value [1] was 11% and the “Population Membrane Permeable-Phenotype (%)” value [1] was 25%. The “Population Mitochondria Different-Phenotype (%)” value [1] was 96%, the “Population Mitotic Cells (%)” value [1] was 30% and the “Population Normal (%)” value [1] was 88%. For the same compound, the “Population Pyknosed Nuclei (%)” value [1] was 25%, the “Population Tubulin-Different-Phenotype (%)” value [1] was 100% and the “Total Cell Count” value [1] was 152. The “Population Apoptotic (%)” value [2] was 71%, the “Population Fragmented Nuclei (%)” value [2] was 11% and the “Population Healthy Nuclei (%)” value [2] was 75%. The “Population Hoechst High Intensity Objects (%)” value [2] was 3%, the “Population Membrane Permeable-Phenotype (%)” value [2] was 36% and the “Population Mitochondria Different-Phenotype (%)” value [2] was 97%. For the same compound, the “Population Mitotic Cells (%)” value [2] was 28%, the “Population Normal (%)” value [2] was 96% and the “Population Pyknosed Nuclei (%)” value [2] was 12%. The “Population Tubulin-Different-Phenotype (%)” value [2] was 97%, the “Total Cell Count” value [2] was 58 and the “Population Apoptotic (%)” value [7] was 73% and 33%. For the same compound, the “Population Healthy Nuclei (%)” value [7] was 62% and 92%, the “Population Membrane Permeable-Phenotype (%)” value [7] was 42% and 15% and the “Population Mitotic Cells (%)” value [7] was 26% and 66%. For the same compound, the “Population Normal (%)” value [7] was 95% and 98%, the “Total Cell Count” value [7] was 272 and 251 and the “Population Apoptotic (%)” value [8] was 83% and 100%. The “Population Fragmented Nuclei (%)” value [8] was 17% and 9%, the “Population Healthy Nuclei (%)” value [8] was 58% and 89% and the “Population Hoechst High Intensity Objects (%)” value [8] was 15% and 9%. The “Population Membrane Permeable-Phenotype (%)” value [8] was 47% and 17%, the “Population Mitotic Cells (%)” value [8] was 16% and 0% and the “Population Normal (%)” value [8] was 84% and 90%. For the same compound, the “Population Pyknosed Nuclei (%)” value [8] was 24% and 0%, the “Total Cell Count” value [8] was 159 and 78 and the “Population Apoptotic (%)” value [3] was 82%. The “Population Fragmented Nuclei (%)” value [3] was 28%, the “Population Healthy Nuclei (%)” value [3] was 42% and the “Population Hoechst High Intensity Objects (%)” value [3] was 8%. For the same compound, the “Population Membrane Permeable-Phenotype (%)” value [3] was 61%, the “Population Mitochondria Different-Phenotype (%)” value [3] was 98% and the “Population Mitotic Cells (%)” value [3] was 17%. For the same compound, the “Population Normal (%)” value [3] was 91%, the “Population Pyknosed Nuclei (%)” value [3] was 29% and the “Population Tubulin-Different-Phenotype (%)” value [3] was 100%. The “Total Cell Count” value [3] was 142, the “Population Apoptotic (%)” value [4] was 92% and the “Population Fragmented Nuclei (%)” value [4] was 16%. The “Population Healthy Nuclei (%)” value [4] was 60%, the “Population Hoechst High Intensity Objects (%)” value [4] was 3% and the “Population Membrane Permeable-Phenotype (%)” value [4] was 67%. The “Population Mitochondria Different-Phenotype (%)” value [4] was 100%, the “Population Mitotic Cells (%)” value [4] was 7% and the “Population Normal (%)” value [4] was 96%. The “Population Pyknosed Nuclei (%)” value [4] was 23%, the “Population Tubulin-Different-Phenotype (%)” value [4] was 97% and the “Total Cell Count” value [4] was 58. The “Population Apoptotic (%)” value [9] was 91%, the “Population Fragmented Nuclei (%)” value [9] was 41% and the “Population Healthy Nuclei (%)” value [9] was 15%. The “Population Hoechst High Intensity Objects (%)” value [9] was 13%, the “Population Membrane Permeable-Phenotype (%)” value [9] was 86% and the “Population Mitochondria Different-Phenotype (%)” value [9] was 100%. The “Population Mitotic Cells (%)” value [9] was 8%, the “Population Normal (%)” value [9] was 86% and the “Population Pyknosed Nuclei (%)” value [9] was 42%. For the same compound, the “Population Tubulin-Different-Phenotype (%)” value [9] was 100%, the “Total Cell Count” value [9] was 153 and the “Population Apoptotic (%)” value [10] was 87%. The “Population Fragmented Nuclei (%)” value [10] was 13%, the “Population Healthy Nuclei (%)” value [10] was 67% and the “Population Hoechst High Intensity Objects (%)” value [10] was 15%. The “Population Membrane Permeable-Phenotype (%)” value [10] was 96%, the “Population Mitotic Cells (%)” value [10] was 12% and the “Population Normal (%)” value [10] was 84%. For the same compound, the “Population Pyknosed Nuclei (%)” value [10] was 18% and the “Total Cell Count” value [10] was 62.
